Laboratory results as given in ChEMBL document CHEMBL3352487, “Synthesis, antibacterial activity, and biological evaluation of formyl hydroxyamino derivatives as novel potent peptide deformylase inhibitors against drug-resistant bacteria” (Eur J Med Chem, 2014).
Values after ≈ are worked out from the molar mass of the structure shown.

What was measured:
[1] = system: Staphylococcus aureus; experiment: Antimicrobial activity against Staphylococcus aureus ATCC 33591 in septicemia mouse model administered intragastrically measured after 14 days; format: functional; conditions: ATCC 33591, po, 336 h
[2] = system: Staphylococcus aureus; experiment: Antimicrobial activity against Staphylococcus aureus ATCC 33591 in septicemia mouse model assessed as mortality of host at 20 mg/kg administered intragastrically measured after 14 days relative to control; format: functional; conditions: ATCC 33591, po, 336 h, route intragastric
Procedure, shortened: (§1)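 Septicemia model: outbred mice inoculated i.p. with a 90–100% lethal dose (5 × 10^6 CFU/mL) in 0.5 mL brain heart infusion broth with 5% mucin. Drug in 20% DMSO given intragastrically after infection at 5, 10 or 20 mg/kg, 0.1 mL. Six mice per dose; cumulative mortality over 14 days; ED50 derived.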

[3] = system: Staphylococcus aureus; experiment: Antimicrobial activity against Staphylococcus aureus ATCC 33591 in septicemia mouse model assessed as mortality of host at 10 mg/kg administered intragastrically measured after 14 days relative to control; format: functional; conditions: ATCC 33591, po, 336 h, route intragastric; procedure, shortened: as §1
[4] = system: Staphylococcus aureus; experiment: Antimicrobial activity against Staphylococcus aureus ATCC 33591 in septicemia mouse model assessed as mortality of host at 5 mg/kg administered intragastrically measured after 14 days relative to control; format: functional; conditions: ATCC 33591, po, 336 h, route intragastric; procedure, shortened: as §1
[5] = Fraction unbound in CD1 mouse plasma at 2 uM by equilibrium dialysis; format: ADME, cell-free
Procedure, shortened: (§2)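 Pooled CD-1 mouse plasma spiked to 2 µM final, equilibrium dialysis in triplicate against 100 mM PBS pH 7.4, 4 h at 37 °C with rotation; matrix-matched samples acetonitrile-precipitated, LC-MS/MS with internal standards. Unbound = free/total ×100; recovery = (free+total)/pre-dialysis ×100.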

[6] = Protein binding in CD1 mouse plasma at 2 uM by equilibrium dialysis; format: ADME, cell-free; conditions: read-out: PPB (converted)
[7] = Drug recovery in CD1 mouse plasma at 2 uM by equilibrium dialysis; format: ADME, cell-free; conditions: read-out: Drug recovery; procedure, shortened: as §2
[8] = target: T1, hERG (KCNH2) (Homo sapiens, UniProt Q12809); experiment: Inhibition of human ERG at 1 uM
T1 sequence (Q12809 whole entry): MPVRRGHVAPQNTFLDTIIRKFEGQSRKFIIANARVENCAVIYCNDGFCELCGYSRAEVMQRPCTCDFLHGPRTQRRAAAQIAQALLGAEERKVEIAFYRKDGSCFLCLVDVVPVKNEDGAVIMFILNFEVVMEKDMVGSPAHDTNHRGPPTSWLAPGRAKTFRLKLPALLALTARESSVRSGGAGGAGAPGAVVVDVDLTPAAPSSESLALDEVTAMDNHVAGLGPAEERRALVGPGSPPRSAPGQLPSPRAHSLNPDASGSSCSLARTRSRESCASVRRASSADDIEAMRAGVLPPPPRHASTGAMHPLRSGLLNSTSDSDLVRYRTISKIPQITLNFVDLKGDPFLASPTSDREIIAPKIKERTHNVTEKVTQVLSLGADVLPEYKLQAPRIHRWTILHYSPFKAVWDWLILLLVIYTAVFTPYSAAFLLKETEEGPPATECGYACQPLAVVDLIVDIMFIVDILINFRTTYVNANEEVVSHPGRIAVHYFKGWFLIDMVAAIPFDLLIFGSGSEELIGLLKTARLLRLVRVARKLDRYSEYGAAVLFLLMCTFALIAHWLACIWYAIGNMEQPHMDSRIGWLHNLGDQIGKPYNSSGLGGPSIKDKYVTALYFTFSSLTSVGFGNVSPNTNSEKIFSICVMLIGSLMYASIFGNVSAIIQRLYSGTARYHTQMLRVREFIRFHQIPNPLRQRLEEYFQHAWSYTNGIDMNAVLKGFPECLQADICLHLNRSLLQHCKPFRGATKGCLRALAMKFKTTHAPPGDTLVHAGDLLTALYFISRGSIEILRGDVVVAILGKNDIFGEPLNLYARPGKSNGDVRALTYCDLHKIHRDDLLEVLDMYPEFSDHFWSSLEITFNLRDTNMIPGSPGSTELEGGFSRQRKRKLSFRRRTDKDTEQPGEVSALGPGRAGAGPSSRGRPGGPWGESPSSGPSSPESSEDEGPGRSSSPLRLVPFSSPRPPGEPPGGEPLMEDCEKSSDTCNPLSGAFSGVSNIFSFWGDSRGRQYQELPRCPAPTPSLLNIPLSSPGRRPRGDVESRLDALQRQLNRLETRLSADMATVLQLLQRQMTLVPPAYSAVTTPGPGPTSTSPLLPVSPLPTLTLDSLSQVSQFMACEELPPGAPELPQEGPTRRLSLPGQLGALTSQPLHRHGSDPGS

[9] = system: Staphylococcus aureus; experiment: Antimicrobial activity against Staphylococcus aureus after 24 hrs by broth microdilution method; format: functional
Procedure, shortened: (§3)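 Broth microdilution following NCCLS M7-A4; ATCC strains and clinical isolates from a provincial hospital.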

[10] = system: Staphylococcus aureus; experiment: Antimicrobial activity against methicillin-susceptible Staphylococcus aureus after 24 hrs by broth microdilution method; format: functional; procedure, shortened: as §3
[11] = system: Staphylococcus aureus; experiment: Antimicrobial activity against methicillin-resistant Staphylococcus aureus after 24 hrs by broth microdilution method; format: functional
Procedure, shortened: (§4)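 Broth microdilution following NCCLS M7-A4, using ATCC strains and clinical isolates from a provincial hospital.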

[12] = system: Staphylococcus epidermidis; experiment: Antimicrobial activity against Staphylococcus epidermidis after 24 hrs by broth microdilution method; format: functional; procedure, shortened: as §3
[13] = system: Escherichia coli; experiment: Antimicrobial activity against Escherichia coli isolate 1 after 24 hrs by broth microdilution method; format: functional; conditions: isolate 1, 24 h; procedure, shortened: as §3
[14] = system: Escherichia coli; experiment: Antimicrobial activity against Escherichia coli isolate 2 after 24 hrs by broth microdilution method; format: functional; conditions: isolate 2, 24 h; procedure, shortened: as §3
[15] = system: Staphylococcus aureus; experiment: Antimicrobial activity against Staphylococcus aureus OXFORD after 24 hrs by broth microdilution method; format: functional; procedure, shortened: as §4
[16] = system: Staphylococcus aureus; experiment: Antimicrobial activity against Staphylococcus aureus WCUH29 after 24 hrs by broth microdilution method; format: functional; conditions: WCUH29, 24 h; procedure, shortened: as §3
[17] = system: Enterococcus faecalis; experiment: Antimicrobial activity against Enterococcus faecalis Isolate 1 after 24 hrs by broth microdilution method; format: functional; conditions: Isolate 1, 24 h; procedure, shortened: as §3
[18] = system: Enterococcus faecium; experiment: Antimicrobial activity against Enterococcus faecium X7501 after 24 hrs by broth microdilution method; format: functional; conditions: X7501, 24 h; procedure, shortened: as §3
[19] = system: Haemophilus influenzae; experiment: Antimicrobial activity against Haemophilus influenzae Q1 after 24 hrs by broth microdilution method; format: functional; conditions: Q1, 24 h; procedure, shortened: as §3
[20] = system: Haemophilus influenzae; experiment: Antimicrobial activity against Haemophilus influenzae H128 after 24 hrs by broth microdilution method; format: functional; conditions: H128, 24 h; procedure, shortened: as §3
[21] = system: Haemophilus influenzae; experiment: Antimicrobial activity against AcrA-deficient Haemophilus influenzae H128 after 24 hrs by broth microdilution method; format: functional; conditions: H128, 24 h; procedure, shortened: as §3
[22] = system: Moraxella catarrhalis; experiment: Antimicrobial activity against Moraxella catarrhalis 1502 after 24 hrs by broth microdilution method; format: functional; conditions: Moraxella catarrhalis, 1502, 24 h; procedure, shortened: as §3
[23] = system: Streptococcus pneumoniae; experiment: Antimicrobial activity against Streptococcus pneumoniae 1629 after 24 hrs by broth microdilution method; format: functional; conditions: Streptococcus pneumoniae, 1629, 24 h; procedure, shortened: as §3
[24] = system: Streptococcus pneumoniae; experiment: Antimicrobial activity against Streptococcus pneumoniae N1387 after 24 hrs by broth microdilution method; format: functional; conditions: N1387, 24 h; procedure, shortened: as §3
[25] = system: Streptococcus pneumoniae; experiment: Antimicrobial activity against Streptococcus pneumoniae ERY2 after 24 hrs by broth microdilution method; format: functional; conditions: ERY2, 24 h; procedure, shortened: as §3
[26] = system: Escherichia coli; experiment: Antimicrobial activity against Escherichia coli isolate 3 after 24 hrs by broth microdilution method; format: functional; conditions: isolate 3, 24 h; procedure, shortened: as §3
[27] = system: Streptococcus pyogenes; experiment: Antimicrobial activity against Streptococcus pyogenes 1307006P after 24 hrs by broth microdilution method; format: functional; procedure, shortened: as §3
[28] = system: Streptococcus pyogenes; experiment: Antimicrobial activity against Streptococcus pyogenes 1308007P after 24 hrs by broth microdilution method; format: functional; procedure, shortened: as §3
[29] = Half life in Sprague-Dawley rat at 5 mg/kg, iv; format: ADME, organism-based; design: dose 5 mg/kg, route intravenous; conditions: in vivo
[30] = Mean residence time (0 to t) in Sprague-Dawley rat at 5 mg/kg, iv; format: ADME, organism-based; design: dose 5 mg/kg, route intravenous; conditions: in vivo
[31] = AUC (0 to t) in Sprague-Dawley rat at 5 mg/kg, iv; format: ADME, organism-based; design: dose 5 mg/kg, route intravenous; conditions: plasma
[32] = AUC (0 to infinity) in Sprague-Dawley rat at 5 mg/kg, iv; format: ADME, organism-based; design: time infinity, dose 5 mg/kg, route intravenous; conditions: plasma
[33] = Clearance in Sprague-Dawley rat at 5 mg/kg, iv; format: ADME, organism-based; design: dose 5 mg/kg, route intravenous; conditions: in vivo
[34] = Volume of distribution at steady state in Sprague-Dawley rat at 5 mg/kg, iv; format: ADME, organism-based; design: dose 5 mg/kg, route intravenous; conditions: in vivo, read-out: Vdss
[35] = Cmax in Sprague-Dawley rat at 25 mg/kg, po; format: ADME, organism-based; design: dose 25 mg/kg, route oral; conditions: in vivo
[36] = Tmax in Sprague-Dawley rat at 25 mg/kg, po; format: ADME, organism-based; design: dose 25 mg/kg, route oral; conditions: in vivo
[37] = Half life in Sprague-Dawley rat at 25 mg/kg, po; format: ADME, organism-based; design: dose 25 mg/kg, route oral; conditions: in vivo
[38] = AUC (0 to t) in Sprague-Dawley rat at 25 mg/kg, po; format: ADME, organism-based; design: dose 25 mg/kg, route oral; conditions: plasma
[39] = AUC (0 to infinity) in Sprague-Dawley rat at 25 mg/kg, po; format: ADME, organism-based; design: dose 25 mg/kg, route oral, time infinity; conditions: plasma
[40] = Mean residence time (0 to t) in Sprague-Dawley rat at 25 mg/kg, po; format: ADME, organism-based; design: dose 25 mg/kg, route oral; conditions: in vivo
[41] = Oral bioavailability in Sprague-Dawley rat at 25 mg/kg; format: ADME, organism-based; conditions: in vivo
[42] = target: T1, hERG (KCNH2); experiment: Inhibition of human ERG at 10 uM

For `C=C1C[C@@H](C(=O)Nc2ncc(C)s2)N(C(=O)[C@H](CCCC)CN(O)C=O)C1`, the ED50 [1] was 19.6 mg/kg, the mortality at 20 mg/kg [2] was 50% and the mortality at 10 mg/kg [3] was 66%. It also gave a mortality at 5 mg/kg [4] of 83%, a fraction unbound at 2 µM [5] of 0.01 and a fraction unbound at 2 µM [6] of 0.01. It also gave a recovery at 2 µM [7] of 93.7%, an inhibition at 1 µM [8] of -0.35% and an MIC [9] of 0.25 µg/mL (≈ 0.634 µM). For the same compound, the MIC [10] was 0.5 µg/mL (≈ 1.27 µM), the MIC [11] was 0.0312 µg/mL (≈ 0.0791 µM) and the MIC [12] was 0.0625 µg/mL (≈ 0.158 µM). It also gave an MIC [13] of 64 µg/mL (≈ 162 µM), an MIC [14] of 32 µg/mL (≈ 81.1 µM) and an MIC [15] of 0.5 µg/mL (≈ 1.27 µM). It also gave an MIC [16] of 0.125 µg/mL (≈ 0.317 µM), an MIC [17] of 4 µg/mL (≈ 10.1 µM) and an MIC [18] of 2 µg/mL (≈ 5.07 µM). The MIC [19] was 4 µg/mL (≈ 10.1 µM), the MIC [20] was 4 µg/mL (≈ 10.1 µM) and the MIC [21] was no more than 0.06 µg/mL. For the same compound, the MIC [22] was no more than 0.06 µg/mL, the MIC [23] was 2 µg/mL (≈ 5.07 µM) and the MIC [24] was 1 µg/mL (≈ 2.53 µM). It also gave an MIC [25] of 2 µg/mL (≈ 5.07 µM), an MIC [26] of 64 µg/mL (≈ 162 µM) and an MIC [27] of 2 µg/mL (≈ 5.07 µM). It also gave an MIC [28] of 2 µg/mL (≈ 5.07 µM), a half-life [29] of 3.21 h and an MRT last [30] of 2.03 h. For the same compound, the AUC(0-t) [31] was 19800 ng·h/mL, the AUC(0-inf) [32] was 19800 ng·h/mL and the clearance [33] was 4.83 mL/min/kg. The Vd [34] was 0.571 L/kg, the Cmax [35] was 15700 ng/mL and the Tmax [36] was 0.688 h. The half-life [37] was 3.02 h, the AUC(0-t) [38] was 58100 ng·h/mL and the AUC(0-inf) [39] was 58300 ng·h/mL. It also gave an MRT last [40] of 3.41 h, a bioavailability [41] of 58.9% and an inhibition at 10 µM [42] of -2.98%.
